This note sets out measurements from ChEMBL document CHEMBL1145325, “p38 MAP kinase inhibitors. Part 3: SAR on 3,4-dihydropyrimido[4,5-d]pyrimidin-2-ones and 3,4-dihydropyrido[4,3-d]pyrimidin-2-ones” (Bioorg Med Chem Lett, 2006).

Series [1] addresses Voltage-gated inwardly rectifying potassium channel KCNH2 (Homo sapiens, UniProt Q12809). Description: Binding affinity to iKr potassium channel.
Series [2] concerns the target Mitogen-activated protein kinase 14 (Homo sapiens, UniProt Q16539). Description: Inhibition of p38alpha.
Series [3] is filed under the species Homo sapiens. Description: Inhibition of LPS-stimulated TNFalpha release in human whole blood. In kind it is functional, organism-based.
For series [4], the target named is Voltage-gated L-type calcium channel (Homo sapiens, UniProt Q13936+Q13698+Q01668+O60840). Nature of the series: Binding affinity to DLZ binding site of calcium channel. It is filed as protein assay.
Series [5] concerns THP-1. Description: Inhibition of LPS-stimulated TNFalpha release in human THP1 cells. In kind it is functional, cell-based. The method in brief:
(§1)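 THP-1 cells at 2.5 · 10⁶/mL suspended in a PBS-based medium. Compound added in DMSO, then LPS. Incubated 4 h at 37 °C under CO₂. TNF-α in the supernatant measured by sandwich ELISA, with anti-human TNF-α as the capture antibody.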

Series [6] is filed under the species Homo sapiens. Nature of the series: Inhibition of LPS-stimulated TNFalpha release in human whole blood upto 15 uM. It is filed as functional, organism-based.
The nature of series [7]: Half life in rat. The settings on record: in vivo. It is filed as ADME, organism-based.
A short description of series [8]: Oral bioavailability in rat. In kind it is ADME, organism-based. The note with it: in vivo.
The subject of series [9] is THP-1. Description: Inhibition of LPS-stimulated TNFalpha release in human THP1 cells upto 15 uM. It is filed as functional, cell-based. The gist of the method: as §1

Chain of Voltage-gated inwardly rectifying potassium channel KCNH2 (Q12809 whole entry): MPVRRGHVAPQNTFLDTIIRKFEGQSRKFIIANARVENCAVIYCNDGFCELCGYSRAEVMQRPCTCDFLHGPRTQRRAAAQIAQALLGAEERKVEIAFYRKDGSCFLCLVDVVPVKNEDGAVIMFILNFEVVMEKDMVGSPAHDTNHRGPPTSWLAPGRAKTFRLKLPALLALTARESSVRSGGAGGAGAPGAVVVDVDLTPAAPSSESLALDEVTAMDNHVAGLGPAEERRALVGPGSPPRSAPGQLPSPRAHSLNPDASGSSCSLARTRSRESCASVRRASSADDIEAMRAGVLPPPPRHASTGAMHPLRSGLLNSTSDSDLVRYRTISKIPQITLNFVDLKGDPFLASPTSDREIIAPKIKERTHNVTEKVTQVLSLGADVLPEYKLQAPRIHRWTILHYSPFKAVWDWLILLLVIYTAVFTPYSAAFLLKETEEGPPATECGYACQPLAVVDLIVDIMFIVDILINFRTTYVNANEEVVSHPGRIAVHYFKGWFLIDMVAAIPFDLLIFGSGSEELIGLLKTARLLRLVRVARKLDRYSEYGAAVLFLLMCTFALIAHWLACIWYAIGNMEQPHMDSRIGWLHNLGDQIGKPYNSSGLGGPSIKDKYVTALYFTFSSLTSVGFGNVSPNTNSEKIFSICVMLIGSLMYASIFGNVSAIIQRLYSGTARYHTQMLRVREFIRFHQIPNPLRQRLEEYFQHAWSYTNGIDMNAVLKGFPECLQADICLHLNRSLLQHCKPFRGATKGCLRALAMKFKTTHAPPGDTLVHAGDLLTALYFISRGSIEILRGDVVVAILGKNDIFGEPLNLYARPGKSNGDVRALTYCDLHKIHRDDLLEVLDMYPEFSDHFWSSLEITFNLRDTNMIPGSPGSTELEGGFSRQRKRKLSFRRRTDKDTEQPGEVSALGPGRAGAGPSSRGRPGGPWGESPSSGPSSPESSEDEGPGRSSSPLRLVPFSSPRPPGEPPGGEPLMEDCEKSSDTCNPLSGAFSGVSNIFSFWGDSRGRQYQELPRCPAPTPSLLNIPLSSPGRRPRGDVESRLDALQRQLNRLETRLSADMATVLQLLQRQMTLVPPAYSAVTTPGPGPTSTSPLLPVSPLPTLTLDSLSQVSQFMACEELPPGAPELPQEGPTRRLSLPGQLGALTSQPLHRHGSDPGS
Chain of Mitogen-activated protein kinase 14 (Q16539 whole entry): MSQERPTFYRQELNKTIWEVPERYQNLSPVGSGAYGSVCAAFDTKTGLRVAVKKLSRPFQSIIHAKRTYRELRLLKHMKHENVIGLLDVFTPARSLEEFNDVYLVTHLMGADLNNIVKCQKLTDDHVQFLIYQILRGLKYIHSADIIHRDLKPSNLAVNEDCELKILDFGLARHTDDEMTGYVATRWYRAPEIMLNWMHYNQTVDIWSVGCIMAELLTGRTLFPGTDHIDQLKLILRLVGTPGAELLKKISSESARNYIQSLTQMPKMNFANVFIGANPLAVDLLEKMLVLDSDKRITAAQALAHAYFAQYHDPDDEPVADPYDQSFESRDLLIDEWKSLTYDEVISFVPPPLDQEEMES

Usually IC50 stands for the concentration at which inhibition is half-maximal. A low value points to higher potency. In the case of `CC1(C)CC(Nc2nc(-c3ccccc3Cl)c3c(n2)N(c2c(Cl)cccc2Cl)C(=O)NC3)CC(C)(C)N1`, the Activity in series [1] worked out at 4.5 µM; in [4], 1.2 µM. The 50% inhibitory concentration (IC50) in [2] amounted to 0.7 nM; in the series filed under Homo sapiens [3], 38 nM; in the series on THP-1 [5], 2.6 nM.
`O=C1NCc2c(-c3ccccc3Cl)cc(O)cc2N1c1c(Cl)cccc1Cl` gave an IC50 in series [2] of 2 nM.
In the case of `C[C@@H]1CN(c2nc(-c3ccc(Cl)cc3Cl)c3c(n2)N(c2c(Cl)cccc2Cl)C(=O)NC3)C[C@H](C)O1`, the Activity is 5 µM in series [1] and 6 µM in series [4]. Moreover, the 50% inhibitory concentration (IC50) in series [2] was 2 nM; in the series listed under Homo sapiens [6] it was “Not Active”; in the series with THP-1 [5], 500 nM.
Consider `CN(C)CCOc1nc(-c2ccccc2Cl)c2c(n1)N(c1c(Cl)cccc1Cl)C(=O)NC2`, for which the Activity in series [1] amounted to 10 µM; in series [4], 8.8 µM. The IC50 turned out to be 4.2 nM in [2], 250 nM in the series filed under Homo sapiens [3] and 21 nM in the series with THP-1 [5].
For `CN(C)CCN1CCN(c2nc(-c3ccccc3Cl)c3c(n2)N(c2c(Cl)cccc2Cl)C(=O)NC3)CC1` the same measures were 3.8 µM, 1.7 µM, 0.5 nM, 100 nM and 2.3 nM.
The matching figures for `O=C1NCc2c(-c3ccccc3Cl)nc(NC3CN4CCC3CC4)nc2N1c1c(Cl)cccc1Cl` (stereo not drawn): 5.8 µM, 1.3 µM, 1.2 nM, 360 nM and 34 nM.
`CC(C)N1CCC(c2cc(-c3ccc(F)cc3F)c3c(c2)N(c2c(Cl)cccc2Cl)C(=O)NC3)CC1`: the half-inhibitory concentration (IC50) in [2] stood at 0.2 nM; in the series filed under Homo sapiens [3] it was 20 nM.
A word on the half-life: it is the time needed for the level to fall by half in the phase considered. Read a high half-life as slow loss. In general, bioavailability refers to the share of a dose that reaches the circulation, judged against a reference dose that is usually intravenous. In series [7], `CC(C)N1CCC(c2cc3c(c(-c4ccccc4Cl)n2)CNC(=O)N3c2c(Cl)cccc2Cl)CC1` had a half-life of 2.1 h. In series [8], this molecule had a bioavailability of 18%.
On to `CSc1nc(-c2ccccc2Cl)c2c(n1)N(c1c(Cl)cccc1Cl)C(=O)NC2`, for which the IC50 is 10 nM in series [2], “Not Active” in the series listed under Homo sapiens [6] and 700 nM in the series on THP-1 [5]. The Activity in series [4] turned out to be 6 µM.
With `CN1C2CCC1CC(Nc1nc(-c3ccccc3Cl)c3c(n1)N(c1c(Cl)cccc1Cl)C(=O)NC3)C2` (stereo not drawn), the Activity in [1] is 8.9 µM; in series [4], 2.2 µM. In addition, the IC50 came to 0.5 nM in series [2], 17 nM in the series filed under Homo sapiens [3] and 2.6 nM with THP-1 [5].
Turning to `Nc1nc(-c2ccccc2Cl)c2c(n1)N(c1c(Cl)cccc1Cl)C(=O)NC2`, the half-life in series [7] is 1.1 h. Further, the IC50 in [2] worked out at 5.3 nM; in the series listed under Homo sapiens [3] it was 2000 nM; in the series with THP-1 [5] it was 81 nM. Also, the Activity in series [4] turned out to be 9.2 µM. Further, the bioavailability in [8] was 100%.
Consider `CS(=O)(=O)c1nc(-c2ccccc2Cl)c2c(n1)N(c1c(Cl)cccc1Cl)C(=O)NC2`, for which the Activity in series [1] is 9 µM; in [4] it was > 10 µM. Besides, the IC50 in [2] is 4.2 nM; in the series filed under Homo sapiens [6] it was “Not Active”; in the series with THP-1 [5], 500 nM.
As to `CN(C)CCN1CCN(c2nc(-c3ccc(Cl)cc3Cl)c3c(n2)N(c2c(Cl)cccc2Cl)C(=O)NC3)CC1`, the IC50 in series [2] was determined as 1 nM; in the series listed under Homo sapiens [3], 42 nM; with THP-1 [5], 22 nM. In [4], the Activity came to 0.22 µM. The molecule also came in with a bioavailability in series [8] of 3%.
As for `CN(C)CCNc1nc(-c2ccc(Cl)cc2Cl)c2c(n1)N(c1c(Cl)cccc1Cl)C(=O)NC2`, the figures for the Activity in series [1] and in series [4] were 0.5 µM and 1 µM, respectively. Also, the values for the IC50 (in series [2]; in the series filed under Homo sapiens [3]; in the series with THP-1 [5]) were 5.6 nM, 32 nM and 20 nM, respectively.
For `COCCNc1nc(-c2ccc(Cl)cc2Cl)c2c(n1)N(c1c(Cl)cccc1Cl)C(=O)NC2` the same measures were 3 µM, > 10 µM, 2 nM, 270 nM and 97 nM.
Turning to `O=C1NCc2c(-c3ccccc3Cl)nc(O)nc2N1c1c(Cl)cccc1Cl`, the Activity in series [1] was 4.6 µM; in series [4], 7 µM. In addition, the IC50 is 4 nM in [2], “Not Active” in the series filed under Homo sapiens [6] and 170 nM with THP-1 [5].
For `CC(C)Nc1nc(-c2ccccc2Cl)c2c(n1)N(c1c(Cl)cccc1Cl)C(=O)NC2` the same measures were 4.5 µM, 10 µM, 1.1 nM, “Not Active” and 38 nM.
Take `O=C1NCc2c(-c3ccccc3Cl)nc(N3CCc4[nH]ncc4C3)nc2N1c1c(Cl)cccc1Cl`: the Activity in series [1] is 10 µM; in series [4], > 30 µM. Moreover, the half-inhibitory concentration (IC50) in [2] amounted to 1.9 nM; in the series listed under Homo sapiens [3] it was 500 nM; in the series with THP-1 [5], 28 nM.
The matching figures for `CC(C)(C)CNc1nc(-c2ccccc2Cl)c2c(n1)N(c1c(Cl)cccc1Cl)C(=O)NC2`: 10 µM, > 30 µM, 0.8 nM, 1000 nM and 21 nM.
With `O=C1NCc2c(-c3ccccc3Cl)nc(NN3CCOCC3)nc2N1c1c(Cl)cccc1Cl`, the Activity is 6.9 µM in series [1] and 7 µM in series [4]. The IC50 in series [2] was 4 nM; in the series filed under Homo sapiens [3], 1000 nM; in the series with THP-1 [5] it was 99 nM.
Regarding `O=C1NCc2c(-c3ccc(F)cc3F)cc(C3CCNCC3)cc2N1c1c(Cl)cccc1Cl`, the IC50 in the series filed under Homo sapiens [3] was found to be 10 nM.
In [7], `CC(C)N1CCC(Nc2nc(-c3ccccc3Cl)c3c(n2)N(c2c(Cl)cccc2Cl)C(=O)NC3)CC1` showed a half-life of 2 h. In addition, the Activity was determined as 6.4 µM in series [1] and 3.3 µM in [4]. In addition, the values for the IC50 (in [2]; in the series filed under Homo sapiens [3]; in the series on THP-1 [5]) were 0.6 nM, 15 nM and 1 nM, respectively. In series [8], this molecule showed a bioavailability of 24%.
Take `O=C1NCc2c(-c3ccccc3Cl)nc(N3CCOCC3)nc2N1c1c(Cl)cccc1Cl`: the figures for the IC50 (in [2]; in the series filed under Homo sapiens [6]; in the series with THP-1 [5]) were 2 nM, “Not Active” and 500 nM, respectively. Moreover, the Activity in [4] is 6 µM.
Turning to `CC(C)N1CCN(c2nc(-c3ccc(Cl)cc3Cl)c3c(n2)N(c2c(Cl)cccc2Cl)C(=O)NC3)CC1`, the Activity in [1] stood at 0.2 µM; in series [4] it was 0.7 µM. Besides, the IC50 in series [2] was 20 nM; in the series listed under Homo sapiens [3] it was 1940 nM; with THP-1 [5], 330 nM.
Turning to `Nc1cc(-c2ccccc2Cl)c2c(c1)N(c1c(Cl)cccc1Cl)C(=O)NC2`, the IC50 in series [2] is 6 nM.
For `CNc1nc(-c2ccccc2Cl)c2c(n1)N(c1c(Cl)cccc1Cl)C(=O)NC2`, the Activity in series [1] was found to be 6.4 µM; in series [4] it was 10 µM. For the same molecule, the results for the IC50 (in [2]; in the series filed under Homo sapiens [3]; in the series on THP-1 [5]) were 2 nM, 850 nM and 22 nM, respectively.
As for `CN(C)c1nc(-c2ccccc2Cl)c2c(n1)N(c1c(Cl)cccc1Cl)C(=O)NC2`, the Activity in series [1] is 6 µM; in series [4] it was > 10 µM. For the same molecule, the IC50 is 3 nM in [2], “Not Active” in the series listed under Homo sapiens [6] and “Not Active” in the series with THP-1 [9].
